Laboratory results published in ChEMBL document CHEMBL4308831, “Developing a Biased Unmatched Bivalent Ligand (BUmBL) Design Strategy to Target the GPCR Homodimer Allosteric Signaling (cAMP over β-Arrestin 2 Recruitment) Within the Melanocortin Receptors” (J Med Chem, 2018).
The source made the active and inactive calls. The rule behind the calls is not given here. Non-standard residues stand in square brackets, D forms with d. Residues, ends and D or L forms follow the SMILES beside them. d2Nal = N[C@H](Cc1ccc2ccccc2c1)C(=O)O

What was measured:
Melanocortin receptor 4 [1] = target: T1, Melanocortin receptor 4 (Homo sapiens, UniProt P32245); assay: Agonist activity at human FLAG-tagged MC4R expressed in HEK293 cells assessed as induction of intracellular cAMP accumulation at 10 uM after 2 hrs by AlphaScreen assay relative to NDP-MSH; format: functional, cell-based
How it was run: (§1)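 Stable HEK293 lines (G418 selection) carrying the receptor in pcDNA3, detached with Versene and resuspended in HBSS stimulation buffer containing 0.5 mM IBMX, 5 mM HEPES, 0.1% BSA, pH 7.4, with anti-cAMP acceptor beads; 10,000 cells/well. Ligand 10^-13 to 10^-4 M final, 2 h at room temperature in the dark, then donor beads in lysis buffer for 2 h. Duplicates, ≥3 experiments; curves normalized and flipped relative to controls.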

Melanocortin receptor 4 [2] = target: T1, Melanocortin receptor 4; assay: Antagonist activity at human FLAG-tagged MC4R expressed in HEK293 cells assessed as reduction in NDP-MSH-induced intracellular cAMP accumulation after 2 hrs by AlphaScreen assay; format: functional, cell-based; details: read-out: pA2 (converted)
How it was run: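 Stable hMC4R-Flag HEK293 cells in IBMX-containing HBSS stimulation buffer with AlphaScreen cAMP beads, 10,000 cells/well, stimulated 2 h at room temperature. Antagonist ligands tested dose-dependently against NDP-MSH stimulation; pA2 from Schild regression. Duplicate points, at least three independent experiments.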

[3] = target: Melanocortin receptor 4 (Mus musculus) (UniProt P56450); assay: Agonist activity at mouse MC4R expressed in HEK293 cells assessed as induction of intracellular cAMP accumulation after 2 hrs by AlphaScreen assay; format: functional, cell-based; how it was run: as §1
[4] = target: Melanocortin receptor 4 (Mus musculus) (UniProt P56450); assay: Effect on protein-protein interaction of mouse Nano-Luc-tagged MC4R/mouse Halo-tagged MC4R homodimer expressed in HEK293 cells at 10^-9 to 10^-5 M up to 10 mins by BRET assay; format: cell-based
Melanocortin receptor 4 [5] = target: T1, Melanocortin receptor 4; assay: Agonist activity at human FLAG-tagged MC4R expressed in HTLA cells assessed as induction of beta-arrestin recruitment at 10 uM after 18 hrs by Presto-tango assay relative to NDP-MSH; format: cell-based
How it was run: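 HTLA cells (HEK293 with tTA-luciferase reporter and β-arrestin2-TEV) transiently transfected by calcium phosphate with hMC4R PRESTO-Tango construct (4 µg/plate), held 15–24 h at 35 °C and 3% CO2, then plated at 20,000 cells/well in 1% dialyzed FBS. Ligands 10^-12 to 10^-5 M in HEPES/HBSS pH 7.4, 18 h at 37 °C; Bright-Glo luminescence. Duplicates, ≥3 experiments.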

Melanocortin receptor 4 [6] = target: T1, Melanocortin receptor 4; assay: Selectivity ratio of EC50 for agonist activity at human FLAG-tagged MC4R expressed in HTLA cells assessed as induction of beta-arrestin recruitment to EC50 for agonist activity at human FLAG-tagged MC4R expressed in HEK293 cells assessed as induction of intracellular cAMP accumulation; format: functional, cell-based
[7] = target: Melanocortin receptor 4 (Mus musculus) (UniProt P56450); assay: Decrease in protein-protein interaction of mouse Nano-Luc-tagged MC4R/mouse Halo-tagged MC4R homodimer expressed in HEK293 cells up to 10 mins by BRET assay; format: cell-based
Melanocortin receptor 4 [8] = target: T1, Melanocortin receptor 4; assay: Agonist activity at human FLAG-tagged MC4R expressed in HEK293 cells assessed as induction of intracellular cAMP accumulation after 2 hrs by AlphaScreen assay; format: functional, cell-based

T1 sequence (P32245 whole entry): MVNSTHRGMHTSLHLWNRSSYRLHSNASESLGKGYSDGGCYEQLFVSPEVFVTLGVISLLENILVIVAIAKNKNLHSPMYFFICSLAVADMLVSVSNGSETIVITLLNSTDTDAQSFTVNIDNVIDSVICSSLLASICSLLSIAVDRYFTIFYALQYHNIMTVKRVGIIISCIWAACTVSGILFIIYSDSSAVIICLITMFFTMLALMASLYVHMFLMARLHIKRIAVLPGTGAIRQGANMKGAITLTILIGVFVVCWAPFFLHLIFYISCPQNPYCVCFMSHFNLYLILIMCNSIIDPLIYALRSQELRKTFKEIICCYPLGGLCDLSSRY
Chain of Melanocortin receptor 4 (Mus musculus) (P56450 whole entry): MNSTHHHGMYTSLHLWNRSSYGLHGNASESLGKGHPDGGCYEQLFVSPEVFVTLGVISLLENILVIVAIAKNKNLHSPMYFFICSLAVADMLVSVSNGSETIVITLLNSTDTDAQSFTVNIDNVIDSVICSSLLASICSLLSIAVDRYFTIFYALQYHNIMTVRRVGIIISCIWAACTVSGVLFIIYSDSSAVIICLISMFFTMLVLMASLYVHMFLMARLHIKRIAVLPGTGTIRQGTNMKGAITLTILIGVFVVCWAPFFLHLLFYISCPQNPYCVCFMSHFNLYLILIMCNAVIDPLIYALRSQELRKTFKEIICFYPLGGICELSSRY

Activity (Melanocortin receptor 4 [1]) | Kb (Melanocortin receptor 4 [2]) | Activity [3] | Activity (Melanocortin receptor 4 [5]) | Ratio EC50 (Melanocortin receptor 4 [6]) | SMILES | also measured
70% | 15.8 nM | inactive | 10% |  | CC(=O)N[C@@H](Cc1cnc[nH]1)C(=O)N[C@H](Cc1ccc2ccccc2c1)C(=O)N[C@@H](CCCNC(=N)N)C(=O)N[C@@H](Cc1c[nH]c2ccccc12)C(=O)NCCCOCCOCCOCCCNC(=O)COCC(=O)N[C@@H](Cc1cnc[nH]1)C(=O)N[C@H](Cc1ccc2ccccc2c1)C(=O)N[C@@H](CCCNC(=N)N)C(=O)N[C@@H](Cc1c[nH]c2ccccc12)C(N)=O | Activity [4]: inactive
 |  | Active | 45% | 3000 | CC(=O)N[C@@H](Cc1cnc[nH]1)C(=O)N[C@H](Cc1ccccc1)C(=O)N[C@@H](CCCNC(=N)N)C(=O)N[C@@H](Cc1c[nH]c2ccccc12)C(=O)NCCCOCCOCCOCCCNC(=O)COCC(=O)N[C@@H](Cc1cnc[nH]1)C(=O)N[C@H](Cc1ccc2ccccc2c1)C(=O)N[C@@H](CCCNC(=N)N)C(=O)N[C@@H](Cc1c[nH]c2ccccc12)C(N)=O | 
50% | 13.5 nM |  | 20% |  | N=C(N)NCCC[C@H](NC(=O)[C@@H](Cc1ccc2ccccc2c1)NC(=O)[C@H](Cc1cnc[nH]1)NC(=O)COCC(=O)NCCCOCCOCCOCCCN)C(=O)N[C@@H](Cc1c[nH]c2ccccc12)C(N)=O | 
 |  | Active |  |  | CC(=O)N[C@@H](Cc1cnc[nH]1)C(=O)N[C@H](Cc1ccccc1)C(=O)N[C@@H](CCCNC(=N)N)C(=O)N[C@@H](Cc1c[nH]c2ccccc12)C(=O)NCCCOCCOCCOCCCNC(=O)COCC(=O)N[C@@H](Cc1cnc[nH]1)C(=O)N[C@H](Cc1ccccc1)C(=O)N[C@@H](CCCNC(=N)N)C(=O)N[C@@H](Cc1c[nH]c2ccccc12)C(N)=O | Activity [7]: Dose-dependent effect
 | 15.1 nM |  |  |  | CC(=O)N[C@@H](Cc1cnc[nH]1)C(=O)N[C@H](Cc1ccc2ccccc2c1)C(=O)N[C@@H](CCCNC(=N)N)C(=O)N[C@@H](Cc1c[nH]c2ccccc12)C(N)=O | 
 |  | Active |  |  | CC(=O)N[C@@H](Cc1cnc[nH]1)C(=O)N[C@H](Cc1ccccc1)C(=O)N[C@@H](CCCNC(=N)N)C(=O)N[C@@H](Cc1c[nH]c2ccccc12)C(N)=O | Activity [7]: Dose-dependent effect
55% | 52.5 nM |  | 30% |  | CC(=O)N[C@@H](Cc1cnc[nH]1)C(=O)N[C@H](Cc1ccc2ccccc2c1)C(=O)N[C@@H](CCCNC(=N)N)C(=O)N[C@@H](Cc1c[nH]c2ccccc12)C(=O)N1CCC[C@H]1C(=O)NCC(=O)N1CCC[C@H]1C(=O)NCC(=O)N1CCC[C@H]1C(=O)NCC(=O)N1CCC[C@H]1C(=O)NCC(=O)N1CCC[C@H]1C(=O)NCC(=O)N1CCC[C@H]1C(=O)NCC(N)=O (Ac-H[d2Nal]RWPGPGPGPGPGPG-NH2) | 
 |  |  | 55% | 3000 | CC(=O)N[C@@H](Cc1cnc[nH]1)C(=O)N[C@H](Cc1ccc2ccccc2c1)C(=O)N[C@@H](CCCNC(=N)N)C(=O)N[C@@H](Cc1c[nH]c2ccccc12)C(=O)N1CCC[C@H]1C(=O)NCC(=O)N1CCC[C@H]1C(=O)NCC(=O)N1CCC[C@H]1C(=O)NCC(=O)N1CCC[C@H]1C(=O)NCC(=O)N1CCC[C@H]1C(=O)NCC(=O)N1CCC[C@H]1C(=O)NCC(=O)N[C@@H](Cc1cnc[nH]1)C(=O)N[C@H](Cc1ccccc1)C(=O)N[C@@H](CCCNC(=N)N)C(=O)N[C@@H](Cc1c[nH]c2ccccc12)C(N)=O | 
55% | 7.59 nM |  | 15% |  | CC(=O)N[C@@H](Cc1cnc[nH]1)C(=O)N[C@H](Cc1ccc2ccccc2c1)C(=O)N[C@@H](CCCNC(=N)N)C(=O)N[C@@H](Cc1c[nH]c2ccccc12)C(=O)NCCCOCCOCCOCCCNC(=O)COCC(N)=O | 
 |  |  | 20% | 3000 | CC(=O)N[C@@H](Cc1cnc[nH]1)C(=O)N[C@H](Cc1ccc2ccccc2c1)C(=O)N[C@@H](CCCNC(=N)N)C(=O)N[C@@H](Cc1c[nH]c2ccccc12)C(=O)NCCCOCCOCCOCCCNC(=O)COCC(=O)N[C@@H](Cc1cnc[nH]1)C(=O)N[C@H](Cc1ccccc1)C(=O)N[C@@H](CCCNC(=N)N)C(=O)N[C@@H](Cc1c[nH]c2ccccc12)C(N)=O | 
 |  |  | 25% | 3000 | CC(=O)N[C@@H](Cc1cnc[nH]1)C(=O)N[C@H](Cc1ccc2ccccc2c1)C(=O)N[C@@H](CCCNC(=N)N)C(=O)N[C@@H](Cc1c[nH]c2ccccc12)C(=O)NCCCOCCOCCOCCCNC(=O)COCC(=O)NCCCOCCOCCOCCCNC(=O)COCC(=O)N[C@@H](Cc1cnc[nH]1)C(=O)N[C@H](Cc1ccccc1)C(=O)N[C@@H](CCCNC(=N)N)C(=O)N[C@@H](Cc1c[nH]c2ccccc12)C(N)=O | EC50 (Melanocortin receptor 4 [8]): 5.9 nM
50% |  | inactive | 30% |  | CC(=O)N[C@@H](Cc1c[nH]cn1)C(=O)N[C@H](Cc1ccc2ccccc2c1)C(=O)N[C@@H](CCCN=C(N)N)C(=O)N[C@@H](Cc1c[nH]c2ccccc12)C(N)=O | Activity [4]: inactive
